Test results reported in ChEMBL document CHEMBL4819122, “Novel 4-(piperazin-1-yl)quinolin-2(1H)-one bearing thiazoles with antiproliferative activity through VEGFR-2-TK inhibition” (Bioorg Med Chem, 2021).
The source made the active and inactive calls. No cut-off for these calls is given here.

What was measured:
[1] = tested on: UACC-257; assay: Cytotoxicity against human UACC-257 assessed as growth inhibition at 10 uM by NCI protocol relative to control; type: functional; conditions: read-out: GI
Method in brief: (§1)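 Run by the NCI under its standard protocol: one dose of 10 μM against a sixty-line panel from nine human tumour tissues. Result given as percent growth inhibition of treated cells relative to untreated cells.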

[2] = tested on: HT-29; assay: Cytotoxicity against human HT29 assessed as growth inhibition at 10 uM by NCI protocol relative to control; type: functional; conditions: read-out: GI
Method in brief: (§2)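 Run by NCI as a single-dose screen at 10 μM across the sixty-cell-line panel, which covers nine human tumour tissue types. The read-out is percent growth inhibition of treated cells relative to untreated cells.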

[3] = tested on: IGROV-1; assay: Cytotoxicity against human IGROVI assessed as growth inhibition at 10 uM by NCI protocol relative to control; type: functional; conditions: read-out: GI; method in brief: as §2
[4] = tested on: MDA-MB-435; assay: Cytotoxicity against human MDA-MB-435 assessed as growth inhibition at 10 uM by NCI protocol relative to control; type: functional, cell-based; method in brief: as §2
[5] = tested on: DU-145; assay: Cytotoxicity against human DU-145 assessed as growth inhibition at 10 uM by NCI protocol relative to control; type: functional; conditions: read-out: GI; method in brief: as §2
[6] = tested on: ACHN; assay: Cytotoxicity against human ACHN assessed as growth inhibition at 10 uM by NCI protocol relative to control; type: functional; conditions: read-out: GI; method in brief: as §2
[7] = tested on: SW-620; assay: Cytotoxicity against human SW-620 assessed as growth inhibition at 10 uM by NCI protocol relative to control; type: functional; conditions: read-out: GI; method in brief: as §1
[8] = tested on: SK-OV-3; assay: Cytotoxicity against human SK-OV-3 assessed as growth inhibition at 10 uM by NCI protocol relative to control; type: functional; conditions: read-out: GI; method in brief: as §2
[9] = tested on: SF-539; assay: Cytotoxicity against human […] assessed as growth inhibition at 10 uM by NCI protocol relative to control; type: functional; conditions: read-out: GI; method in brief: as §2
[10] = tested on: BT-549; assay: Cytotoxicity against human BT-549 assessed as growth inhibition at 10 uM by NCI protocol relative to control; type: functional; conditions: read-out: GI; method in brief: as §2
[11] = tested on: CAKI-1; assay: Cytotoxicity against human Caki1 assessed as growth inhibition at 10 uM by NCI protocol relative to control; type: functional; conditions: read-out: GI; method in brief: as §2
[12] = tested on: OVCAR-8; assay: Cytotoxicity against human OVCAR-8 assessed as growth inhibition at 10 uM by NCI protocol relative to control; type: functional; conditions: read-out: GI; method in brief: as §2
[13] = tested on: UO-31; assay: Cytotoxicity against human UO31 assessed as growth inhibition at 10 uM by NCI protocol relative to control; type: functional; conditions: read-out: GI; method in brief: as §1
[14] = tested on: HCC 2998; assay: Cytotoxicity against human HCC-2998 assessed as growth inhibition at 10 uM by NCI protocol relative to control; type: functional; conditions: read-out: GI; method in brief: as §2
[15] = tested on: U-251; assay: Cytotoxicity against human U251 assessed as growth inhibition at 10 uM by NCI protocol relative to control; type: functional; conditions: read-out: GI; method in brief: as §1
[16] = tested on: HOP-92; assay: Cytotoxicity against human HOP-92 assessed as growth inhibition at 10 uM by NCI protocol relative to control; type: functional; conditions: read-out: GI; method in brief: as §2
[17] = tested on: MDA-MB-468; assay: Cytotoxicity against human MDA-MB-468 assessed as growth inhibition at 10 uM by NCI protocol relative to control; type: functional; conditions: read-out: GI; method in brief: as §2
[18] = tested on: T47D; assay: Cytotoxicity against human T47D cells assessed as reduction in cell viability after 3 hrs by MTT assay
[19] = tested on: NCI-H322M; assay: Cytotoxicity against human NCI-H322M assessed as growth inhibition at 10 uM by NCI protocol relative to control; type: functional; conditions: read-out: GI; method in brief: as §2
[20] = tested on: MCF7; assay: Cytotoxicity against human MCF7 assessed as growth inhibition at 10 uM by NCI protocol relative to control; type: functional; conditions: read-out: GI; method in brief: as §2
[21] = tested on: M14; assay: Cytotoxicity against human M14 assessed as growth inhibition at 10 uM by NCI protocol relative to control; type: functional; conditions: read-out: GI; method in brief: as §2
[22] = tested on: Malme-3M; assay: Cytotoxicity against human MALME-3M assessed as growth inhibition at 10 uM by NCI protocol relative to control; type: functional; conditions: read-out: GI; method in brief: as §2
[23] = tested on: RXF 393; assay: Cytotoxicity against human RXF 393 assessed as growth inhibition at 10 uM by NCI protocol relative to control; type: functional; conditions: read-out: GI; method in brief: as §2
[24] = tested on: SK-MEL-2; assay: Cytotoxicity against human SK-MEL-2 assessed as growth inhibition at 10 uM by NCI protocol relative to control; type: functional; conditions: read-out: GI; method in brief: as §2
[25] = tested on: NCI-H522; assay: Cytotoxicity against human NCI-H522 assessed as growth inhibition at 10 uM by NCI protocol relative to control; type: functional; conditions: read-out: GI; method in brief: as §2
[26] = tested on: UACC-62; assay: Cytotoxicity against human UACC-62 assessed as growth inhibition at 10 uM by NCI protocol relative to control; type: functional; conditions: read-out: GI; method in brief: as §1
[27] = tested on: SF-295; assay: Cytotoxicity against human SF-295 assessed as growth inhibition at 10 uM by NCI protocol relative to control; type: functional; conditions: read-out: GI; method in brief: as §2
[28] = tested on: TK-10; assay: Cytotoxicity against human TK-10 assessed as growth inhibition at 10 uM by NCI protocol relative to control; type: functional; conditions: read-out: GI; method in brief: as §1
[29] = tested on: SF-268; assay: Cytotoxicity against human SF-268 assessed as growth inhibition at 10 uM by NCI protocol relative to control; type: functional; conditions: read-out: GI; method in brief: as §2
[30] = tested on: A549; assay: Cytotoxicity against human A549 assessed as growth inhibition at 10 uM by NCI protocol relative to control; type: functional; conditions: read-out: GI; method in brief: as §2
[31] = tested on: EKVX; assay: Cytotoxicity against human EKVX assessed as growth inhibition at 10 uM by NCI protocol relative to control; type: functional; conditions: read-out: GI; method in brief: as §2
[32] = tested on: NCI-H23; assay: Cytotoxicity against human NCI-H23 assessed as growth inhibition at 10 uM by NCI protocol relative to control; type: functional; conditions: read-out: GI; method in brief: as §2
[33] = tested on: MDA-MB-231; assay: Cytotoxicity against human MDA-MB-231 assessed as growth inhibition at 10 uM by NCI protocol relative to control; type: functional; conditions: read-out: GI; method in brief: as §2
[34] = tested on: HCT-15; assay: Cytotoxicity against human HCT-15 assessed as growth inhibition at 10 uM by NCI protocol relative to control; type: functional; conditions: read-out: GI; method in brief: as §2
[35] = tested on: COLO 205; assay: Cytotoxicity against human COLO 205 assessed as growth inhibition at 10 uM by NCI protocol relative to control; type: functional; conditions: read-out: GI; method in brief: as §2
[36] = tested on: SNB-75; assay: Cytotoxicity against human SNB-75 assessed as growth inhibition at 10 uM by NCI protocol relative to control; type: functional; conditions: read-out: GI; method in brief: as §1
[37] = tested on: KM12; assay: Cytotoxicity against human KM12 assessed as growth inhibition at 10 uM by NCI protocol relative to control; type: functional; conditions: read-out: GI; method in brief: as §2
[38] = tested on: A498; assay: Cytotoxicity against human A498 assessed as growth inhibition at 10 uM by NCI protocol relative to control; type: functional; conditions: read-out: GI; method in brief: as §2
[39] = tested on: T47D; assay: Cytotoxicity against human T-47D assessed as growth inhibition at 10 uM by NCI protocol relative to control; type: functional; conditions: read-out: GI; method in brief: as §1
[40] = tested on: HL-60; assay: Cytotoxicity against human HL60 assessed as growth inhibition at 10 uM by NCI protocol relative to control; type: functional; conditions: read-out: GI; method in brief: as §2
[41] = tested on: NCI/ADR-RES; assay: Cytotoxicity against human NCl/ADR-RES assessed as growth inhibition at 10 uM by NCI protocol relative to control; type: functional; conditions: read-out: GI; method in brief: as §2
[42] = tested on: SK-MEL-28; assay: Cytotoxicity against human SK-MEL-28 assessed as growth inhibition at 10 uM by NCI protocol relative to control; type: functional; conditions: read-out: GI; method in brief: as §2

For Cc1ccc(-c2csc(NC(=O)CN3CCN(c4cc(=O)[nH]c5ccc(F)cc45)CC3)n2)cc1, the inhibition of growth at 10 µM [1] was 37.5%, the inhibition of growth at 10 µM [2] was 21.5% and the inhibition of growth at 10 µM [3] was 52.6%. For the same molecule, the “growth inhibition (GI)” value [4] was “inactive”, the inhibition of growth at 10 µM [5] was 47.4% and the inhibition of growth at 10 µM [6] was 44.1%. For the same molecule, the inhibition of growth at 10 µM [7] was 37%, the inhibition of growth at 10 µM [8] was 11% and the inhibition of growth at 10 µM [9] was 32.7%. It also gave an inhibition of growth at 10 µM [10] of 21.5%, an inhibition of growth at 10 µM [11] of 52.6% and an inhibition of growth at 10 µM [12] of 23.2%. It also gave an inhibition of growth at 10 µM [13] of 35.4%, an inhibition of growth at 10 µM [14] of 34.1% and an inhibition of growth at 10 µM [15] of 44.4%. The inhibition of growth at 10 µM [16] was 39.7%, the inhibition of growth at 10 µM [17] was 41.5% and the IC50 [18] was 8.41 µM. It also gave an inhibition of growth at 10 µM [19] of 18.9%, an inhibition of growth at 10 µM [20] of 33.5% and an inhibition of growth at 10 µM [21] of 27.5%. It also gave an inhibition of growth at 10 µM [22] of 43.5%, an inhibition of growth at 10 µM [23] of 27% and an inhibition of growth at 10 µM [24] of 10.2%. The inhibition of growth at 10 µM [25] was 22.3%, the inhibition of growth at 10 µM [26] was 33.9% and the inhibition of growth at 10 µM [27] was 20.3%. For the same molecule, the inhibition of growth at 10 µM [28] was 46.3%, the inhibition of growth at 10 µM [29] was 14.5% and the inhibition of growth at 10 µM [30] was 43.7%. It also gave an inhibition of growth at 10 µM [31] of 42.1%, an inhibition of growth at 10 µM [32] of 21.6% and an inhibition of growth at 10 µM [33] of 19%. It also gave an inhibition of growth at 10 µM [34] of 37.1%, an inhibition of growth at 10 µM [35] of 10.7% and an inhibition of growth at 10 µM [36] of 32.6%. The inhibition of growth at 10 µM [37] was 13.3%, the inhibition of growth at 10 µM [38] was 56.6% and the inhibition of growth at 10 µM [39] was 74.3%. For the same molecule, the inhibition of growth at 10 µM [40] was 40.6%, the inhibition of growth at 10 µM [41] was 38.4% and the inhibition of growth at 10 µM [42] was 17.8%.
